Experimental findings from ChEMBL document CHEMBL4304743, “Discovery of ( E)- N1-(3-Fluorophenyl)- N3-(3-(2-(pyridin-2-yl)vinyl)-1 H-indazol-6-yl)malonamide (CHMFL-KIT-033) as a Novel c-KIT T670I Mutant Selective Kinase Inhibitor for Gastrointestinal Stromal Tumors (GISTs)” (J Med Chem, 2019) are described below.

pEC50, pIC50: −log10 of the molar value. Active and inactive are the calls of the source. The calls are words filed in the database; no cut-off is given here.

The species entered for data set [1] is Homo sapiens. The data set is described as follows: Induction of apoptosis in human GIST5R cells harboring c-KIT 560 to 578 deletion/T670I double mutant assessed as increase in cleaved caspase level after 24 hrs by Western blot analysis. Format: functional, cell-based.
Data set [2] is described as follows: Apparent volume of distribution in Sprague-Dawley rat at 1 mg/kg, iv measured after 2 to 720 mins by LC-tandem mass spectrometry analysis. The format is ADME, organism-based. To be noted: in vivo, read-out: Vz. The procedure, abridged: (§1)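 Male Sprague-Dawley rats (190-210 g), fasted 12 h, randomized into two groups: 1 mg/kg i.v. or 10 mg/kg p.o., both formulated in 10% DMSO/90% of 5% glucose water. Blood sampled at 2-720 min (i.v.) or 5-720 min (p.o.). Plasma protein-precipitated with methanol, caffeine internal standard, LC-MS/MS. Noncompartmental analysis; triplicate, ±SD.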

Data set [3] relates to Mast/stem cell growth factor receptor Kit (Homo sapiens), P10721 [V559D,T670I]. Briefly: Inhibition of TEL fused c-KIT T670I/V559D double mutant (unknown origin) transfected in mouse BAF3 cells assessed as growth inhibition after 72 hrs by CCK8 assay. Format: cell-based. The procedure, abridged: (§2)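 Tel-c-KIT-transformed BaF3 lines (IL-3 independent) kept in RPMI 1640 with 10% FBS, 2% L-glutamine and pen/strep. Cells at 1.5 to 5 × 10^4 cells/mL mixed with graded compound and incubated 72 h at 37 °C, 5% CO2. Viability by CCK-8 absorbance at 450 nm, normalized to DMSO. GI50 from dose–response fit.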

Data set [4] relates to Mast/stem cell growth factor receptor Kit (Homo sapiens), P10721 [UNDEFINED MUTATION]. Briefly: Inhibition of c-KIT 560 to 578 deletion/T670I double mutant in human GISTT1 cells assessed as reduction in c-KIT autophosphorylation at Y823 residue at 0.1 uM to 3 uM after 1 hr by Western blot analysis. The format is cell-based. A digest of the protocol:
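Serial compound dilutions applied for 1 h to GIST-T1, GIST-T1-T670I (CRISPR/Cas9 T670I knock-in, clone confirmed by Sanger sequencing) or GIST-5R cells in DMEM with 10% FBS. Cells then lysed and phospho-proteins detected by standard Western blotting.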

Data set [5] can be described thus: Half-life in Sprague-Dawley rat at 10 mg/kg, po measured after 5 to 720 mins by LC-tandem mass spectrometry analysis. The format is ADME, organism-based. The conditions noted are these: in vivo. The procedure, abridged: as §1
Data set [6] addresses Serine/threonine-protein kinase 25 (Homo sapiens, UniProt O00506). Briefly: Inhibition of wild-type human partial length STK25 (V14 to H295 residues) expressed in bacterial expression system after 1 hr by Z-LYTE assay.
A short description of data set [7]: AUC (0 to t) in Sprague-Dawley rat at 1 mg/kg, iv measured after 2 to 720 mins by LC-tandem mass spectrometry analysis. The format is ADME, organism-based. The conditions noted are these: in vivo. The procedure, abridged:
as §1

For data set [8], the species on record is Homo sapiens. The data set is described as follows: Selectivity ratio, ratio of IC50 for wild-type His-tagged c-KIT (unknown origin) expressed in baculovirus infected sf9 cells to IC50 for His-tagged c-KIT T670I mutant (544 to 935 residues) (unknown origin) expressed in baculovirus infected sf9 cells. A digest of the protocol: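 Purified protein: His-tagged c-KIT wt or T670I, residues 544−935, expressed in baculovirus-infected SF9 cells. Purified by Ni-NTA then Superdex-200. Enzyme (wt 20 ng/µL, T670I 15 ng/µL) preincubated with inhibitor 60 min at room temperature. Then ATP/substrate added (50 µM ATP) and run 1 h at 37 °C. ADP-Glo luminescence read-out; IC50 from fitted dose–response curves.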

The target in data set [9] is Mast/stem cell growth factor receptor Kit (Homo sapiens, UniProt P10721). The data set is described as follows: Inhibition of wild type c-KIT phosphorylation at Y719 residue in human COLO320DM cells after 2 hrs by Western blot analysis. The format is cell-based.
Data set [10] relates to Mast/stem cell growth factor receptor Kit (Homo sapiens), P10721 [D820E]. The data set is described as follows: Inhibition of TEL fused c-KIT D820E mutant (unknown origin) transfected in mouse BAF3 cells assessed as growth inhibition after 72 hrs by CCK8 assay. Format: cell-based. A digest of the protocol: as §2
Data set [11] is described as follows: AUC (0 to t) in mouse at 10 mg/kg, po measured after 5 to 720 mins by LC-tandem mass spectrometry analysis. Format: ADME, organism-based. The conditions noted are these: in vivo. A digest of the protocol:
(§3)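 Mice dosed 1 mg/kg i.v. or 10 mg/kg p.o.; plasma drug levels by LC-MS/MS, parameters by noncompartmental analysis; values not from triplicate testing.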

Data set [12] concerns Mast/stem cell growth factor receptor Kit (Homo sapiens), P10721 [T670I]. Briefly: Inhibition of TEL fused c-KIT T670I mutant (unknown origin) transfected in mouse BAF3 cells assessed as growth inhibition after 72 hrs by CCK8 assay. Format: cell-based. A digest of the protocol:
as §2

The species entered for data set [13] is Homo sapiens. The data set is described as follows: Induction of cell cycle arrest in human GIST5R cells harboring 560 to 578 deletion/T670I double mutant after 24 hrs. Format: functional, cell-based.
The species entered for data set [14] is Homo sapiens. Briefly: Induction of apoptosis in human GIST5R cells harboring c-KIT 560 to 578 deletion/T670I double mutant assessed as increase in cleaved PARP level after 24 hrs by Western blot analysis. Format: functional, cell-based. A digest of the protocol: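 GIST cells grown in DMEM with 10% FBS, treated 24 h with serially diluted compound; apoptosis read by Western blot for PARP, with GAPDH as loading control.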

The nature of data set [15]: Apparent clearance in Sprague-Dawley rat at 1 mg/kg, iv measured after 2 to 720 mins by LC-tandem mass spectrometry analysis. The format is ADME, organism-based. The conditions noted are these: in vivo, read-out: CL(app) (converted). A digest of the protocol: as §1
The test system of another data set is Mus musculus. Briefly: Inhibition of AKT phosphorylation at […] residue in tumor of human GIST5R cells xenografted in nude mouse at 100 mg/kg, po administered as single dose and measured at 2 hrs. The format is functional, organism-based. A digest of the protocol:
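Female nu/nu mice bearing subcutaneous GIST-5R tumors (cells in Matrigel, right flank) given one oral dose of 100 mg/kg in 0.5% methylcellulose/0.4% Tween80. Tumors collected over a 2 h time course. p-c-KIT, p-ERK and p-AKT measured alongside plasma drug levels.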

The nature of data set [16]: Apparent volume of distribution in mouse at 1 mg/kg, iv measured after 2 to 720 mins by LC-tandem mass spectrometry analysis. The conditions noted are these: in vivo, read-out: Vz. Format: ADME, organism-based. The procedure, abridged:
as §3

Data set [17] deals with Mast/stem cell growth factor receptor Kit (Homo sapiens), P10721 [V559D,V654A]. The data set is described as follows: Inhibition of TEL fused c-KIT V654A/V559D double mutant (unknown origin) transfected in mouse BAF3 cells assessed as growth inhibition after 72 hrs by CCK8 assay. Format: cell-based. A digest of the protocol:
as §2

Data set [18] in a line: Apparent clearance in Sprague-Dawley rat at 10 mg/kg, po measured after 5 to 720 mins by LC-tandem mass spectrometry analysis. Format: ADME, organism-based. The conditions noted are these: in vivo, read-out: CL(app) (converted). A digest of the protocol: as §1
The target of data set [19] is Platelet-derived growth factor receptor alpha (Homo sapiens, UniProt P16234). Briefly: Binding affinity to wild-type human partial length PDGFRA (V575 to D1002 residues) expressed in mammalian expression system assessed as enzyme remaining activity at 1 uM by Kinomescan assay relative to control.
Chain of Platelet-derived growth factor receptor alpha (P16234 whole entry, the tested form may be a part): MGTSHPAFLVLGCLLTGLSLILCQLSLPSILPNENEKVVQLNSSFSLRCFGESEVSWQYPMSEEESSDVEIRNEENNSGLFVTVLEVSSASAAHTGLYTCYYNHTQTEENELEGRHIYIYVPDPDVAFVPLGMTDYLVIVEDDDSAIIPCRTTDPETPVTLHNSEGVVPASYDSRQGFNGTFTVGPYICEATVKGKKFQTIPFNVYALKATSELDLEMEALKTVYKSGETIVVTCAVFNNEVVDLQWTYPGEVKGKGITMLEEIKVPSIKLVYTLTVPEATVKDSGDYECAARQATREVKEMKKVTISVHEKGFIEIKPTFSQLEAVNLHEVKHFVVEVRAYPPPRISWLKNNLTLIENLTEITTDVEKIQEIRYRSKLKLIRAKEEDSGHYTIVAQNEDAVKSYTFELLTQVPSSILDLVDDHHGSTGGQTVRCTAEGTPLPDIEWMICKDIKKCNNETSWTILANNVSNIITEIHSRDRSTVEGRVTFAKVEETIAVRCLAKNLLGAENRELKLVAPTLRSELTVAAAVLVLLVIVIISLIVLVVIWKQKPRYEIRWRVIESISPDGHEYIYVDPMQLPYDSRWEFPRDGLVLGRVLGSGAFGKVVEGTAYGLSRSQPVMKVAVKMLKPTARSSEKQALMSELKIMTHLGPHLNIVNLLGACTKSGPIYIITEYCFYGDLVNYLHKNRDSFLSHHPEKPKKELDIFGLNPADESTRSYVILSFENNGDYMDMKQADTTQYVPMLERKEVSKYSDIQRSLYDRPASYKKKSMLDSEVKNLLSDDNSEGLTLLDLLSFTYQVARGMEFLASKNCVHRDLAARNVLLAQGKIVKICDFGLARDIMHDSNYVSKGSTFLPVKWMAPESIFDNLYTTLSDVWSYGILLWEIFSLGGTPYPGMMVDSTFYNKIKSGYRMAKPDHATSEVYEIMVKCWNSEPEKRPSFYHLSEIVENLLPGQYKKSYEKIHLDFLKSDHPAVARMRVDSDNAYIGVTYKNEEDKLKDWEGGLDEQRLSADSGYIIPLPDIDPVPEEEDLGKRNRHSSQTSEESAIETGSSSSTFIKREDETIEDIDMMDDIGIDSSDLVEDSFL

Chain of Mast/stem cell growth factor receptor Kit (P10721 whole entry, the tested form may be a part): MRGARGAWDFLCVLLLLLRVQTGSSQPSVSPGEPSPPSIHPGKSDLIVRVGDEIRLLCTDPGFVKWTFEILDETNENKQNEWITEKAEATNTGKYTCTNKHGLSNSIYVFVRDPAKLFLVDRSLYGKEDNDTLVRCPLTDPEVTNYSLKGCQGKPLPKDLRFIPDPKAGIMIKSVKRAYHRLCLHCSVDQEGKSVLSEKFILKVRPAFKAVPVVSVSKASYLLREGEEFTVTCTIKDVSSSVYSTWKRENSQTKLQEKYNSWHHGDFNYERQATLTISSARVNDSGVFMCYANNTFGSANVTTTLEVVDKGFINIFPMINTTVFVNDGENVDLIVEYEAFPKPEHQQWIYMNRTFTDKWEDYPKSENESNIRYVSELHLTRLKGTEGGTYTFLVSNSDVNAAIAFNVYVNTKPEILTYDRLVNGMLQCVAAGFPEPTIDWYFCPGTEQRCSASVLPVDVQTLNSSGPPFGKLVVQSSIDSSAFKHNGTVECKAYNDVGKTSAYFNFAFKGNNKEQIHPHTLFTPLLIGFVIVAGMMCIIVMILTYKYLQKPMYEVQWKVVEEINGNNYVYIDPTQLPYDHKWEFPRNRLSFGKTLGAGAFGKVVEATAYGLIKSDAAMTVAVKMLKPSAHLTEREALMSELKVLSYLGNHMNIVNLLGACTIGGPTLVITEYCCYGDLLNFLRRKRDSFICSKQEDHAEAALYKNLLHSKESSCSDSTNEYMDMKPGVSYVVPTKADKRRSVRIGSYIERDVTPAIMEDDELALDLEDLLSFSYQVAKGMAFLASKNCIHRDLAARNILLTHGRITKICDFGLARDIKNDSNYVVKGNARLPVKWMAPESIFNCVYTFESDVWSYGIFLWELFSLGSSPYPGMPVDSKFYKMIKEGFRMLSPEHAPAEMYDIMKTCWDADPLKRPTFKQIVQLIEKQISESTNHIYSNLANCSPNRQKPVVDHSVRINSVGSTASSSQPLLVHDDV
Chain of Mast/stem cell growth factor receptor Kit (Homo sapiens), P10721 [UNDEFINED MUTATION] (P10721 whole entry, looked up, stated change not applied): as the sequence (P10721 whole entry, the tested form may be a part) above
Chain of Mast/stem cell growth factor receptor Kit (Homo sapiens), P10721 [V559D,T670I] (P10721 whole entry V559D/T670I, the tested form may be a part): as the sequence (P10721 whole entry, the tested form may be a part) above, with V559D, T670I counted along it
Chain of Mast/stem cell growth factor receptor Kit (Homo sapiens), P10721 [T670I] (P10721 whole entry T670I, the tested form may be a part): as the sequence (P10721 whole entry, the tested form may be a part) above, with T670I counted along it
Chain of Mast/stem cell growth factor receptor Kit (Homo sapiens), P10721 [V559D,V654A] (P10721 whole entry V559D/V654A, the tested form may be a part): as the sequence (P10721 whole entry, the tested form may be a part) above, with V559D, V654A counted along it
Chain of Mast/stem cell growth factor receptor Kit (Homo sapiens), P10721 [D820E] (P10721 whole entry D820E, the tested form may be a part): as the sequence (P10721 whole entry, the tested form may be a part) above, with D820E counted along it
Chain of Serine/threonine-protein kinase 25 (O00506 whole entry, the tested form may be a part): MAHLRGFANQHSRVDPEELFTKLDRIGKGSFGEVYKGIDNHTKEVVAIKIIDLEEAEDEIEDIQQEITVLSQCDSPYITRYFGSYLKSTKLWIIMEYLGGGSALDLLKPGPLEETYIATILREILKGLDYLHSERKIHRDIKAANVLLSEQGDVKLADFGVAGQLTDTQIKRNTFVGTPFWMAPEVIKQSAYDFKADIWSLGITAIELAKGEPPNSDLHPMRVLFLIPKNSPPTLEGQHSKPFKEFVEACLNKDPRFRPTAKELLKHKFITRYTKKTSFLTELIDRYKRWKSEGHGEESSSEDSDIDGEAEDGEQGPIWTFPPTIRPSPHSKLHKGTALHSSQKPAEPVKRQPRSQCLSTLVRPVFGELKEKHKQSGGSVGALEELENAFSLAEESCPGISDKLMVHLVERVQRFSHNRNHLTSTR

For `O=C(CC(=O)Nc1ccc2c(/C=C/c3ccccn3)n[nH]c2c1)Nc1cccc(F)c1`, the Activity result was “Dose-dependent effect” in the data set listed under Homo sapiens [1], “Dose-dependent effect” in the data set filed under Homo sapiens [13], “Dose-dependent effect” in the data set listed under Homo sapiens [14] and 3.4% in data set [19]. Besides, the Vd in data set [2] stood at 49.3 L/kg; in data set [16], 5.7 L/kg. In addition, the GI50 in data set [3] came out at 122 nM; in data set [10] it was 868 nM; in [12], 44 nM; in [17], 265 nM. Further, the inhibition result (in data set [4]; in the data set on Mus musculus) was “Active” throughout. The molecule further showed a half-life in [5] of 4.9 h. The pIC50 in data set [6] was less than 5.00. In addition, the area under the curve AUC(0-t) in [7] came out at 259 ng·h/mL; in data set [11] it was 1470 ng·h/mL. Further, the Ratio IC50 in the data set listed under Homo sapiens [8] worked out at 12. In [9], this molecule showed a pEC50 of 5.84. For the same molecule, the clearance in [15] is 55 mL/min/kg. For the same molecule, the CL/F in [18] was 207 mL/min/kg.
